According to ChEMBL document CHEMBL1124191, “Design of rat renin inhibitory peptides” (J Med Chem, 1988):
pIC50: −log10 of the molar value. Where a SMILES comes first, the peptide text is derived from it. [ ]: non-standard residue; d: D form. Sta = CC(C)C[C@H](N)[C@@H](O)CC(=O)O

Key:
Rattus norvegicus [1] = experiment: Compound evaluated for decrease in mean arterial pressure at a minimal dose of 100 ug/kg in rats; format: functional, Artery
Renin [2] = biological target: T1, Renin (Homo sapiens, UniProt P00797); experiment: Compound was tested for its inhibitory activity against human plasma renin; format: cell-free
T1 sequence (P00797 whole entry): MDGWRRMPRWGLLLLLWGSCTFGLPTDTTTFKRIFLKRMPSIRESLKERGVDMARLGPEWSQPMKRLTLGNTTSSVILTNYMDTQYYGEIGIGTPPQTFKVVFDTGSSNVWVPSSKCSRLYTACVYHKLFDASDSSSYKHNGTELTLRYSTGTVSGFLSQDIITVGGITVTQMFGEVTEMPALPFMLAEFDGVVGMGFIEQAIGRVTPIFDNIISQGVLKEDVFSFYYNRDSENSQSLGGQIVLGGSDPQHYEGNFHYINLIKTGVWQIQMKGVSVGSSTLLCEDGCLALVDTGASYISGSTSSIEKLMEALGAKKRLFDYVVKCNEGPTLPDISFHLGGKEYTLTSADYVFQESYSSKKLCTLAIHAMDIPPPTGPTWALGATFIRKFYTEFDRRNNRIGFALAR

Rattus norvegicus [3] = experiment: Compound evaluated for decrease in mean arterial pressure at a minimal dose of 3 ug/kg in rats; format: functional, Artery
Renin [4] = biological target: T2, Renin (Rattus norvegicus, UniProt P08424); experiment: Inhibitory activity against rat plasma renin in vitro.; format: cell-free
T2 sequence (P08424 whole entry): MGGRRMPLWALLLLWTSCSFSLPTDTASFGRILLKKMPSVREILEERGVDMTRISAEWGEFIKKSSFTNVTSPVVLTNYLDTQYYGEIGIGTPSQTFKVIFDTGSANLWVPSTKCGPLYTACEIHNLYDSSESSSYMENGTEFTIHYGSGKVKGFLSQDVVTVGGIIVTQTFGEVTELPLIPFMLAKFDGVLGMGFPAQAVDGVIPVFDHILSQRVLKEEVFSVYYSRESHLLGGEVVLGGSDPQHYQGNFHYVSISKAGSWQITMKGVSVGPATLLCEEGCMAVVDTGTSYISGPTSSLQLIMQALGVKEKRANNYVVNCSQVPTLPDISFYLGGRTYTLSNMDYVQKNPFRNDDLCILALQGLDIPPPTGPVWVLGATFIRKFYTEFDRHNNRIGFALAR
In short: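 Pooled EDTA rat plasma with added PMSF 5 mM, 8-hydroxyquinoline 3 mM and extra EDTA 5 mM, at pH 7.4, mixed with serial 1:10 peptide dilutions (Tris/DMSO), split, and incubated 1 h at 37 and 0 °C.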

Structure (SMILES) | pIC50 (Renin [2]) | pIC50 (Renin [4]) | other results
CC(=O)N[C@@H](Cc1c[nH]cn1)C(=O)N1CCC[C@H]1C(=O)N[C@@H](Cc1ccccc1)C(=O)N[C@@H](Cc1c[nH]cn1)C(=O)N[C@@H](CC(C)C)[C@@H](O)CC(=O)N[C@@H](CC(C)C)C(=O)N[C@@H](Cc1ccccc1)C(N)=O | – | – | Decrease (Rattus norvegicus [1]): 13.2%
CC(=O)N[C@@H](Cc1c[nH]cn1)C(=O)N1CCC[C@H]1C(=O)N[C@@H](Cc1ccccc1)C(=O)N[C@H](C(=O)N[C@@H](CC(C)C)[C@@H](O)CC(=O)N[C@@H](CC(C)C)C(=O)N[C@@H](Cc1ccccc1)C(N)=O)C(C)C | – | – | Decrease (Rattus norvegicus [3]): 4.9%
CC(=O)N[C@@H](Cc1cnc[nH]1)C(=O)N1CCC[C@@H]1C(=O)N[C@@H](Cc1ccccc1)C(=O)N[C@H](C(=O)N[C@@H](CC(C)C)[C@@H](O)CC(=O)N[C@@H](CC(C)C)C(=O)N[C@@H](Cc1ccccc1)C(N)=O)C(C)C | 8.49 | – | –
CC(=O)N[C@@H](Cc1cnc[nH]1)C(=O)N1CCC[C@@H]1C(=O)N[C@@H](Cc1ccccc1)C(=O)N[C@@H](Cc1cnc[nH]1)C(=O)N[C@@H](CC1CCCCC1)[C@@H](O)CC(=O)N[C@@H](CC(C)C)C(=O)N[C@@H](Cc1ccccc1)C(N)=O | 9.30 | – | –
CC(=O)N[C@@H](Cc1cnc[nH]1)C(=O)N1CCC[C@@H]1C(=O)N[C@@H](Cc1ccccc1)C(=O)N[C@H](C(=O)N[C@@H](CC1CCCCC1)[C@@H](O)CC(=O)N[C@@H](CC(C)C)C(=O)N[C@@H](Cc1ccccc1)C(N)=O)C(C)C | 7.82 | – | –
CC(C)C[C@H](NC(=O)C[C@H](O)[C@H](CC(C)C)NC(=O)[C@H](Cc1c[nH]cn1)NC(=O)[C@H](Cc1ccccc1)NC(=O)[C@@H]1CCCN1C(=O)[C@H](Cc1c[nH]cn1)NC(=O)[C@@H]1CCCN1)C(=O)N[C@@H](Cc1ccc(O)cc1)C(=O)N[C@@H](Cc1ccc(O)cc1)C(N)=O (H-PHPFH[Sta]LYY-NH2) | – | 6.11 | –
CC(C)C[C@H](NC(=O)[C@H](Cc1c[nH]cn1)NC(=O)[C@H](Cc1ccccc1)NC(=O)[C@@H]1CCCN1C(=O)[C@H](Cc1c[nH]cn1)NC(=O)[C@@H]1CCCN1)[C@@H](O)CC(=O)N[C@H](C(=O)N[C@H](C(N)=O)[C@@H](C)O)[C@@H](C)O (H-PHPFH[Sta]TT-NH2) | – | 3.98 | –
CC(C)C[C@H](NC(=O)[C@H](Cc1cnc[nH]1)NC(=O)[C@H](Cc1ccccc1)NC(=O)[C@@H]1CCCN1C(=O)[C@H](Cc1cnc[nH]1)NC(=O)[C@@H]1CCCN1)[C@@H](O)CC(=O)N[C@@H](Cc1ccc(O)cc1)C(=O)N[C@@H](Cc1ccc(O)cc1)C(=O)N[C@@H](CCCCN)C(N)=O (H-PHPFH[Sta]YYK-NH2) | – | 4.46 | –

More lines, main results first:

pIC50 (Renin [2]) | pIC50 (Renin [4]) | Structure (SMILES) | other results
7.85 | – | CC(=O)N[C@@H](Cc1cnc[nH]1)C(=O)N1CCC[C@@H]1C(=O)N[C@@H](Cc1ccccc1)C(=O)N[C@@H](Cc1cnc[nH]1)C(=O)N[C@@H](CC(C)C)[C@@H](O)CC(=O)N[C@@H](CC(C)C)C(=O)N[C@@H](Cc1ccccc1)C(N)=O | –
– | 5.80 | CC(C)C[C@H](NC(=O)[C@H](Cc1cnc[nH]1)NC(=O)[C@H](Cc1ccccc1)NC(=O)[C@@H]1CCCN1C(=O)[C@H](Cc1cnc[nH]1)NC(=O)[C@@H]1CCCN1)[C@@H](O)CC(=O)N[C@@H](Cc1ccc(O)cc1)C(=O)N[C@@H](Cc1ccc(O)cc1)C(N)=O (H-PHPFH[Sta]YY-NH2) | –
– | 5.10 | CC(C)C[C@H](NC(=O)[C@H](Cc1c[nH]cn1)NC(=O)[C@H](Cc1ccccc1)NC(=O)[C@@H]1CCCN1C(=O)[C@H](Cc1c[nH]cn1)NC(=O)[C@@H]1CCCN1)[C@@H](O)CC(=O)N[C@@H](Cc1ccc(O)cc1)C(=O)N[C@@H](Cc1ccc(O)cc1)C(=O)N[C@@H](CO)C(=O)N[C@@H](CCCCN)C(N)=O (H-PHPFH[Sta]YYSK-NH2) | –
